Converted amounts (≈) assume the structure as drawn.
What was measured:
[1] = tested on: Streptococcus pneumoniae; test: Ratio of MBC to MIC against penicillin-susceptible Streptococcus pneumoniae PU09; type: functional
[2] = tested on: Staphylococcus aureus; test: Antibacterial activity against MLSB/methicillin/ciprofloxacin-resistant Staphylococcus aureus PU32 harboring ermA gene assessed as reduction in microbial growth relative to ciprofloxacin; type: functional
[3] = tested on: Staphylococcus aureus; test: Bactericidal activity against MLSB/methicillin/ciprofloxacin-resistant Staphylococcus aureus PU32 harboring ermA gene; type: functional
In short: (§1)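 Bacteria were exposed to 1- to 8-fold their MIC of test sample, then transferred to fresh culture medium without antibacterial compound and incubated for the required time. Colonies were then counted. MBC is the lowest concentration giving a reduction in colony number of >3 Log₁₀.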

[4] = tested on: Streptococcus pyogenes; test: Ratio of MBC to MIC against MLSB-resistant Streptococcus pyogenes 12-206 harboring ermA gene; type: functional
[5] = tested on: Streptococcus pneumoniae; test: Bactericidal activity against Erythromycin-susceptible Streptococcus pneumoniae ATCC 49619; type: functional
In short: (§2)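 Bacteria were exposed to 1- to 8-fold MIC of the sample, then transferred to fresh medium without antibacterial. After further incubation, colonies were counted. MBC was taken as the lowest concentration giving a >3 log10 reduction in colony number.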

[6] = tested on: Haemophilus influenzae; test: Antibacterial activity against azithromycin-susceptible Haemophilus influenzae ATCC 49247 assessed as reduction in microbial growth relative to ciprofloxacin; type: functional
[7] = tested on: Haemophilus influenzae; test: Bactericidal activity against azithromycin-susceptible Haemophilus influenzae ATCC 49247; type: functional; in short: as §2
[8] = tested on: Staphylococcus aureus; test: Bactericidal activity against MLSB/methicillin-resistant Staphylococcus aureus 15B196; type: functional; in short: as §1
[9] = tested on: Streptococcus pneumoniae; test: Bactericidal activity against penicillin-susceptible Streptococcus pneumoniae PU09 harboring mef gene; type: functional; in short: as §1
[10] = tested on: Staphylococcus aureus; test: Ratio of MBC to MIC against MLSB/methicillin/ciprofloxacin-resistant Staphylococcus aureus PU32 harboring ermA gene; type: functional
[11] = tested on: Streptococcus pneumoniae; test: Bactericidal activity against MLSB-resistant Streptococcus pneumoniae 07P390 harboring ermB gene assessed as reduction in microbial growth; type: functional; in short: as §1
[12] = tested on: Staphylococcus aureus; test: Antibacterial activity against MLSB/methicillin-resistant Staphylococcus aureus 15B196 assessed as reduction in microbial growth relative to ciprofloxacin; type: functional
[13] = tested on: Staphylococcus aureus; test: Antibacterial activity against MLSB/methicillin/ciprofloxacin-resistant Staphylococcus aureus PU32 harboring ermA gene assessed as reduction in microbial growth; type: functional
[14] = tested on: Haemophilus influenzae; test: Antibacterial activity against azithromycin-susceptible Haemophilus influenzae ATCC 49247 assessed as reduction in microbial growth; type: functional
[15] = tested on: Staphylococcus aureus; test: Antibacterial activity against MLSB/methicillin-resistant Staphylococcus aureus 15B196 assessed as reduction in microbial growth; type: functional
[16] = tested on: Haemophilus influenzae; test: Ratio of MBC to MIC against azithromycin-susceptible Haemophilus influenzae ATCC 49247; type: functional
[17] = tested on: Streptococcus pyogenes; test: Bactericidal activity against MLSB-resistant Streptococcus pyogenes 12-206 harboring ermA gene; type: functional; in short: as §1
[18] = tested on: Streptococcus pneumoniae; test: Antibacterial activity against Erythromycin-susceptible Streptococcus pneumoniae ATCC 49619 assessed as reduction in microbial growth; type: functional
[19] = tested on: Streptococcus pyogenes; test: Antibacterial activity against MLSB-resistant Streptococcus pyogenes 12-206 harboring ermA gene assessed as reduction in microbial growth; type: functional
[20] = tested on: Streptococcus pneumoniae; test: Ratio of MBC to MIC against Erythromycin-susceptible Streptococcus pneumoniae ATCC 49619; type: functional
[21] = tested on: Streptococcus pneumoniae; test: Antibacterial activity against penicillin-susceptible Streptococcus pneumoniae PU09 harboring mef gene assessed as reduction in microbial growth; type: functional
[22] = tested on: Streptococcus pneumoniae; test: Antibacterial activity against MLSB-resistant Streptococcus pneumoniae 07P390 harboring ermB gene assessed as reduction in microbial growth; type: functional
[23] = tested on: Streptococcus pneumoniae; test: Ratio of MBC to MIC against MLSB-resistant Streptococcus pneumoniae 07P390 harboring ermB; type: functional
[24] = tested on: Escherichia coli; test: Antibacterial activity against NDM-1 producing Escherichia coli […] assessed as reduction in microbial growth; type: functional
[25] = tested on: Enterococcus faecium; test: Antibacterial activity against vancomycin-resistant Enterococcus faecium ATCC 700221 assessed as reduction in microbial growth
[26] = tested on: Enterobacter cloacae; test: Antibacterial activity against Enterobacter cloacae ATCC 43560 assessed as reduction in microbial growth; type: functional
[27] = tested on: Klebsiella pneumoniae; test: Antibacterial activity against NDM-1 producing Klebsiella pneumoniae ATCC BAA-2146 assessed as reduction in microbial growth; type: functional
[28] = tested on: Enterococcus faecalis; test: Antibacterial activity against vancomycin-susceptible Enterococcus faecalis ATCC 29212 assessed as reduction in microbial growth; type: functional
[29] = tested on: Staphylococcus aureus; test: Antibacterial activity against methicillin-susceptible Staphylococcus aureus ATCC 29213 assessed as reduction in microbial growth; type: functional
[30] = tested on: Staphylococcus epidermidis; test: Antibacterial activity against methicillin-resistant Staphylococcus epidermidis 16-5 assessed as reduction in microbial growth; type: functional
[31] = tested on: Acinetobacter baumannii; test: Antibacterial activity against Acinetobacter baumannii ATCC 19606 assessed as reduction in microbial growth; type: functional; conditions: ATCC 19606 = CIP 70.34 = JCM 6841
[32] = tested on: Staphylococcus aureus; test: Antibacterial activity against methicillin-resisitant Staphylococcus aureus 16-30 assessed as reduction in microbial growth; type: functional
[33] = tested on: Staphylococcus epidermidis; test: Antibacterial activity against methicillin-susceptible Staphylococcus epidermidis ATCC 12228 assessed as reduction in microbial growth; type: functional
[34] = tested on: Shigella; test: Antibacterial activity against Shigella ATCC 12022 assessed as reduction in microbial growth; type: functional
[35] = tested on: Klebsiella aerogenes; test: Antibacterial activity against Enterobacter aerogenes ATCC 13048 assessed as reduction in microbial growth; type: functional
[36] = tested on: Staphylococcus aureus; test: Ratio of MBC to MIC against MLSB/methicillin-resistant Staphylococcus aureus 15B196; type: functional

**Q.** Which Ratio [1] does the source give for `CC[C@H]1OC(=O)[C@H](C)[C@@H](OC(=O)Cc2ccccn2)[C@H](C)[C@@H](O[C@@H]2O[C@H](C)C[C@H](N(C)C)[C@H]2O)[C@](C)(OC(=O)CCNCCC#Cc2ccc3ncccc3c2)C[C@@H](C)CN(C)[C@H](C)[C@@H](O)[C@]1(C)O` here?
**A.** The Ratio was 2.

**Q.** And the “fold change (FC)” value [2]?
**A.** The value was 0.0054.

**Q.** What about the MBC [3] of the same compound?
**A.** The MBC was over 32 µg/mL.

**Q.** What about the Ratio [4] of the same compound?
**A.** Its Ratio is over 8.

**Q.** What about the MBC [5] of the same compound?
**A.** The MBC was 0.03 µg/mL (≈ 0.0312 µM).

**Q.** What about the “fold change (FC)” value [6] of the same compound?
**A.** The value was 344.

**Q.** And the MBC [7]?
**A.** Its MBC is 8 µg/mL (≈ 8.33 µM).

**Q.** And the MBC [8]?
**A.** Its MBC is over 256 µg/mL.

**Q.** And the MBC [9]?
**A.** The MBC was 1 µg/mL (≈ 1.04 µM).

**Q.** And the Ratio [10]?
**A.** Its Ratio is over 8.

**Q.** And the MBC [11]?
**A.** Its MBC is 64 µg/mL.

**Q.** And the “fold change (FC)” value [12]?
**A.** Its value is over 44.

**Q.** And the MIC [13]?
**A.** Its MIC is 4 µg/mL.

**Q.** What about the MIC [14] of the same compound?
**A.** Its MIC is 4 µg/mL.

**Q.** What about the MIC [15] of the same compound?
**A.** The MIC was over 256 µg/mL.

**Q.** What about the Ratio [16] of the same compound?
**A.** The Ratio was 2.

**Q.** And the MBC [17]?
**A.** The MBC was over 16 µg/mL.

**Q.** And the MIC [18]?
**A.** The MIC was 0.03 µg/mL.

**Q.** What about the MIC [19] of the same compound?
**A.** Its MIC is 2 µg/mL.

**Q.** What about the Ratio [20] of the same compound?
**A.** The Ratio was 1.

**Q.** And the MIC [21]?
**A.** Its MIC is 0.5 µg/mL.

**Q.** And the MIC [22]?
**A.** Its MIC is 32 µg/mL.

**Q.** What does the source list for `CC[C@H]1OC(=O)[C@H](C)C(=O)[C@H](C)[C@@H](O[C@@H]2O[C@H](C)C[C@H](N(C)C)[C@H]2O)[C@](C)(OC)C[C@@H](C)C(=O)[C@H](C)[C@H]2N(CCCCn3cnc(-c4cccnc4)c3)C(=O)O[C@]12C` [TELITHROMYCIN]?
**A.** Ratio [1]: 2; fold change (FC) [2]: 0.0032; MBC [5]: ≤ 0.008 µg/mL; fold change (FC) [6]: 407; MBC [9]: 0.5 µg/mL (≈ 0.616 µM); Ratio [23]: >8; MBC [11]: > 0.125 µg/mL; fold change (FC) [12]: >52; MIC [13]: 2 µg/mL; MIC [14]: 4 µg/mL; MIC [15]: 4 µg/mL; MIC [18]: ≤ 0.008 µg/mL; MIC [19]: 0.25 µg/mL; MIC [21]: 0.25 µg/mL; MIC [22]: 0.016 µg/mL

**Q.** Which MIC [24] does the source give for `C[C@H]1COc2c(N3CCN(C)CC3)c(F)cc3c(=O)c(C(=O)O)cn1c23.C[C@H]1COc2c(N3CCN(C)CC3)c(F)cc3c(=O)c(C(=O)O)cn1c23.O` [LEVOFLOXACIN] here?
**A.** The MIC was 16 µg/mL.

**Q.** And the MIC [25]?
**A.** Its MIC is 32 µg/mL.

**Q.** And the MIC [26]?
**A.** Its MIC is under 0.03 µg/mL.

**Q.** What about the MIC [27] of the same compound?
**A.** The MIC was over 128 µg/mL.

**Q.** What about the MIC [28] of the same compound?
**A.** Its MIC is 0.5 µg/mL.

**Q.** And the MIC [29]?
**A.** The MIC was 0.12 µg/mL.

**Q.** What about the MIC [30] of the same compound?
**A.** Its MIC is 8 µg/mL.

**Q.** And the MIC [31]?
**A.** Its MIC is 0.25 µg/mL.

**Q.** What about the MIC [32] of the same compound?
**A.** Its MIC is 32 µg/mL.

**Q.** And the MIC [33]?
**A.** Its MIC is 0.12 µg/mL.

**Q.** And the MIC [34]?
**A.** The MIC was under 0.03 µg/mL.

**Q.** And the MIC [35]?
**A.** Its MIC is 0.06 µg/mL.

**Q.** With `CC[C@H]1OC(=O)[C@H](C)[C@@H](OC(=O)Cc2ccccn2)[C@H](C)[C@@H](O[C@@H]2O[C@H](C)C[C@H](N(C)C)[C@H]2O)[C@](C)(OC(=O)CCN2CCN(c3cc4c(cc3F)c(=O)c(C(N)=O)cn4C3CC3)CC2)C[C@@H](C)CN(C)[C@H](C)[C@H]2OC(=O)O[C@@]21C` as the compound, how does the Ratio [1] read?
**A.** The Ratio was 2.

**Q.** What about the MBC [3] of the same compound?
**A.** The MBC was over 256 µg/mL.

**Q.** What about the Ratio [4] of the same compound?
**A.** The Ratio was 1.

**Q.** What about the MBC [5] of the same compound?
**A.** Its MBC is 8 µg/mL (≈ 7.14 µM).

**Q.** And the Ratio [36]?
**A.** The Ratio was over 8.

**Q.** And the MBC [7]?
**A.** The MBC was over 256 µg/mL.

**Q.** What about the MBC [8] of the same compound?
**A.** The MBC was over 256 µg/mL.

**Q.** What about the MBC [9] of the same compound?
**A.** The MBC was 16 µg/mL (≈ 14.3 µM).

**Q.** And the Ratio [10]?
**A.** Its Ratio is over 8.

**Q.** And the Ratio [23]?
**A.** Its Ratio is 1.

**Q.** What about the MBC [11] of the same compound?
**A.** Its MBC is 32 µg/mL.

**Q.** And the MIC [13]?
**A.** Its MIC is 32 µg/mL.

**Q.** And the MIC [14]?
**A.** The MIC was 256 µg/mL.

**Q.** What about the MIC [15] of the same compound?
**A.** The MIC was 32 µg/mL.

**Q.** And the MBC [17]?
**A.** The MBC was 16 µg/mL (≈ 14.3 µM).

**Q.** What about the MIC [18] of the same compound?
**A.** The MIC was 4 µg/mL.

**Q.** What about the MIC [19] of the same compound?
**A.** Its MIC is 16 µg/mL.

**Q.** What about the Ratio [20] of the same compound?
**A.** Its Ratio is 2.

**Q.** And the MIC [21]?
**A.** The MIC was 8 µg/mL.

**Q.** And the MIC [22]?
**A.** The MIC was 32 µg/mL.
